In ChEMBL document CHEMBL1154607, “Searching for new cures for tuberculosis: design, synthesis, and biological evaluation of 2-methylbenzothiazoles” (J Med Chem, 2009) one finds MIC, MCC and IC50 data, which are given here for 38 molecules.

The structures appear in SMILES notation. ≈ marks a conversion by molar mass, not a printed value.

The test system of data set [1] is Mycobacterium tuberculosis. The data set can be described thus: Antimycobacterial activity against Mycobacterium tuberculosis H37Rv after 7 days by microplate alamar blue assay. The data set is classed as functional. As to conditions: 168 h. The method, boiled down: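 M. tuberculosis H37Rv growth inhibition was read by microplate Alamar blue assay (MABA). The value is reported as the minimum inhibitory concentration (MIC), in μM.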

The nature of data set [2]: Cytotoxicity against african green monkey Vero cells after 72 hrs. The data set is classed as cell-based. Conditions: chlorocebus sabaeus, read-out: MIC. The method, boiled down: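 Toxicity was tested in Vero cells, and the value is reported as IC50 in μM.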
The next data set concerns Plasmodium falciparum. The data set can be described thus: Antimicrobial activity against chloroquine and pyrimethamine-resistant Plasmodium falciparum K1 in erythrocytes. The class given is functional, organism-based.
In a further data set the test system is Trypanosoma cruzi. The data set can be described thus: Antimicrobial activity against Trypanosoma cruzi Tulahuen C2C4 amastigote forms infected in rat L6 cells. The class given is functional, organism-based.
Data set [3] deals with Trypanosoma brucei rhodesiense. Kind of data set: Antimicrobial activity against Trypanosoma brucei rhodesiense STIB 900 trypomastigote forms. The class given is functional, organism-based.
The test system of a further data set is Leishmania donovani. Kind of data set: Antimicrobial activity against Leishmania donovani MHOM/ET/67/L82 axenic amastigote forms. The data set is classed as functional, organism-based.

As for `Cc1nc2cc(OCc3cc(C(=O)N[C@H](C(=O)NNC(=O)c4ccncc4)c4ccccc4)no3)ccc2s1`, the MIC – broadly, the least concentration at which growth counts as inhibited – in data set [1] stood at 47.5 µM (≈ 25.8 µg/mL).

Take `COC(=O)[C@@H](NC(=O)c1cc(COc2nc3ccccc3s2)on1)c1ccccc1`: in data set [2], the MCC at 72 h was above 128 µM. Also, the 50% inhibitory concentration (IC50) – broadly, the concentration at which inhibition is half-maximal – in the data set on Plasmodium falciparum was above 5 µM; with Trypanosoma cruzi, 26.8 µM; in data set [3], 88.6 µM; in the data set on Leishmania donovani it was 4.99 µM. In data set [1], this molecule showed a minimal inhibitory concentration (MIC) of 15.2 µM (≈ 6.44 µg/mL).

Turning to `COC(=O)c1ccccc1NC(=O)c1cc(COc2ccc3sc(C)nc3c2)on1`, the MCC at 72 h in data set [2] was above 128 µM. For the same molecule, 30.2 µM (≈ 12.8 µg/mL) was the least that counted as inhibitory in data set [1] (MIC).

As to `Cc1nc2cc(OCc3cc(C(=O)N4CCCCC4)no3)ccc2s1`, the minimum inhibitory concentration (MIC) in data set [1] worked out at 120 µM (≈ 42.7 µg/mL).

Take `COC(=O)[C@H](CCSC)NC(=O)c1cc(COc2ccc3sc(C)nc3c2)on1`: the MCC at 72 h in data set [2] is above 128 µM. Besides, the minimum inhibitory concentration (MIC) in data set [1] came to 3.7 µM (≈ 1.61 µg/mL).

Consider `Cc1nc2cc(OCc3cc(C(=O)N[C@H](C(=O)O)c4ccccc4)no3)ccc2s1`, for which the 50% inhibitory concentration (IC50) in the data set with Plasmodium falciparum is above 5 µM; with Trypanosoma cruzi, above 90 µM; in data set [3], 89.5 µM; in the data set with Leishmania donovani, 32.3 µM. In data set [1], this molecule gave an MIC above 128 µM.

As for `Cc1nc2cc(OCc3cc(C(=O)N(C)C)no3)ccc2s1`, the minimum inhibitory concentration (MIC) in data set [1] was above 128 µM.

In the case of `COC(=O)[C@@H](NC(=O)c1cc(COc2cccc3sc(C)nc23)on1)c1ccccc1`, the MCC at 72 h in data set [2] was above 128 µM. Also, the concentration for half-maximal inhibition (IC50) in the data set with Plasmodium falciparum is above 5 µM; in the data set on Trypanosoma cruzi it was 18.8 µM; in data set [3], above 90 µM; with Leishmania donovani, 4.12 µM. The same molecule displayed an MIC in data set [1] of 7.4 µM (≈ 3.24 µg/mL).

Regarding `Cc1nc2cc(OCc3cc(C(=O)N4CCN(C)CC4)no3)ccc2s1`, the MCC at 72 h in data set [2] was above 128 µM. The same molecule yielded a minimal inhibitory concentration (MIC) in data set [1] above 128 µM.

Consider `Cc1nc2cc(OCc3cc(C(=O)O)no3)ccc2s1`, for which the MIC in data set [1] was above 128 µM.

Regarding `CCN(CC)C(=O)c1cc(COc2ccc3sc(C)nc3c2)on1`, the minimum inhibitory concentration (MIC) in data set [1] was above 128 µM.

Turning to `COC(=O)[C@@H](NC(=O)c1cc(COc2ccccc2)on1)c1ccccc1`, in data set [2], the MCC at 72 h was above 128 µM. Also, the half-maximal inhibitory concentration (IC50) was above 5 µM with Plasmodium falciparum, 45.9 µM in the data set with Trypanosoma cruzi, above 90 µM in data set [3] and 13.5 µM with Leishmania donovani. The same molecule had an MIC in data set [1] of 3.5 µM (≈ 1.28 µg/mL).

Turning to `COC(=O)[C@@H](NC(=O)c1cc(COc2ccc3sc(-c4cccc(C(F)(F)F)c4)nc3c2)on1)c1ccccc1`, the MIC in data set [1] is 59.5 µM (≈ 33.8 µg/mL).

Consider `COC(=O)[C@H](Cc1ccccc1)NC(=O)c1cc(COc2ccc3sc(C)nc3c2)on1`, for which the MCC at 72 h in data set [2] is above 128 µM. This molecule also came in with an MIC in data set [1] of 14.4 µM (≈ 6.5 µg/mL).

As to `COC(=O)[C@@H](NC(=O)c1nc(COc2ccc3sc(C)nc3c2)cs1)c1ccccc1`, the concentration for half-maximal inhibition (IC50) in the data set with Plasmodium falciparum amounted to 4.86 µM; with Trypanosoma cruzi, 14.5 µM; in data set [3], 37.5 µM; with Leishmania donovani, 4.44 µM. For the same molecule, inhibition of growth in data set [1] (MIC) required 62.5 µM (≈ 28.3 µg/mL).

In turn, `Cc1nc2cc(OCc3cc(C(=O)N4CCOCC4)no3)ccc2s1` showed an MIC in data set [1] above 128 µM.

As to `COC(=O)[C@@H](NC(=O)c1cc(COc2ccc3sc(C)nc3c2)on1)c1ccccc1Cl`, the MCC at 72 h in data set [2] is above 128 µM. In addition, the MIC in data set [1] is 15.5 µM (≈ 7.31 µg/mL).

For `COC(=O)[C@H](CC(C)C)NC(=O)c1cc(COc2ccc3sc(C)nc3c2)on1`, the MCC at 72 h in data set [2] was above 128 µM. The IC50 with Plasmodium falciparum came to 4.57 µM; in the data set with Trypanosoma cruzi, 12.3 µM; in data set [3], 18.7 µM; in the data set with Leishmania donovani, 2.79 µM. Also, it took 3.8 µM (≈ 1.59 µg/mL) to inhibit growth in data set [1] (MIC).

For `COC(=O)[C@@H](NC(=O)c1cc(COc2ccc3sc(C)nc3c2)on1)c1ccccc1`, the MCC at 72 h in data set [2] is above 128 µM. The concentration for half-maximal inhibition (IC50) in the data set with Plasmodium falciparum was 3.97 µM; in the data set with Trypanosoma cruzi, above 90 µM; in data set [3] it was 74.2 µM; with Leishmania donovani it was 27.5 µM. In data set [1], this molecule gave an MIC of 1.4 µM (≈ 0.612 µg/mL).

Regarding `COC(=O)[C@@H](NC(=O)c1ccc2sc(C)nc2c1)c1ccccc1`, in data set [2], the MCC at 72 h is above 128 µM. In data set [1], this molecule had an MIC of 13 µM (≈ 4.43 µg/mL).

Take `Cc1nc2cc(OCc3cc(C(=O)N4CCNCC4)no3)ccc2s1`: the MIC in data set [1] was above 128 µM.

On to `Cc1nc2cc(OCc3cc(C(=O)N[C@H](C(=O)NO)c4ccccc4)no3)ccc2s1`, for which the IC50 came to 1.82 µM in the data set with Plasmodium falciparum, 6.2 µM in the data set on Trypanosoma cruzi, 0.415 µM in data set [3] and 3.25 µM in the data set with Leishmania donovani. The minimal inhibitory concentration (MIC) in data set [1] was above 128 µM.

`Cc1nc2cc(OCc3cc(C(=O)N4CCCCO4)no3)ccc2s1`: 7.8 µM (≈ 2.8 µg/mL) was the least that counted as inhibitory in data set [1] (MIC).

`COC(=O)[C@H](NC(=O)c1cc(COc2ccc3sc(C)nc3c2)on1)c1ccccc1`: the MCC at 72 h in data set [2] was above 128 µM. Besides, the 50% inhibitory concentration (IC50) in the data set with Plasmodium falciparum came out at 3.33 µM; in the data set on Trypanosoma cruzi, 37.5 µM; in data set [3], 89.5 µM; in the data set with Leishmania donovani it was 22.3 µM. The molecule further came in with a minimal inhibitory concentration (MIC) in data set [1] of 1.9 µM (≈ 0.831 µg/mL).

With `Cc1nc2cc(OCc3cc(C(=O)NCc4ccccc4)no3)ccc2s1`, the IC50 with Plasmodium falciparum was 3.43 µM; in the data set on Trypanosoma cruzi, above 90 µM; in data set [3] it was 86.9 µM; with Leishmania donovani, 8.8 µM. The minimal inhibitory concentration (MIC) in data set [1] is above 128 µM.

In data set [1], `CCOC(=O)c1cc(COc2ccc3sc(C)nc3c2)on1` gave an MIC above 128 µM.

For the molecule `Cc1nc2cc(OCc3cc(C(=O)NO)no3)ccc2s1`, the IC50 in the data set on Plasmodium falciparum came out at 2.76 µM; in the data set with Trypanosoma cruzi, 15.9 µM; in data set [3], 1.85 µM; in the data set on Leishmania donovani, 6.06 µM. The MIC in data set [1] is above 128 µM.

On to `Cc1nc2cc(OCc3cc(C(=O)N[C@H](CO)c4ccccc4)no3)ccc2s1`, for which the half-inhibitory concentration (IC50) is 2.56 µM in the data set with Plasmodium falciparum, above 90 µM in the data set on Trypanosoma cruzi, 31.2 µM in data set [3] and above 90 µM in the data set on Leishmania donovani. In data set [1], this molecule returned an MIC above 128 µM.

For the molecule `COC(=O)[C@@H](NC(=O)c1cc(C)on1)c1ccccc1`, the MCC at 72 h in data set [2] was above 128 µM. The half-maximal inhibitory concentration (IC50) in the data set with Plasmodium falciparum was above 5 µM; with Trypanosoma cruzi it was above 90 µM; in data set [3], above 90 µM; with Leishmania donovani, 56.3 µM. Moreover, in data set [1], the MIC worked out at 37 µM (≈ 10.1 µg/mL).

As to `COC(=O)[C@@H](NC(=O)c1cc(COc2ccc3sc(C)nc3c2)on1)c1ccc(OC)cc1`, in data set [2], the MCC at 72 h is above 128 µM. Moreover, the MIC in data set [1] was 12.2 µM (≈ 5.7 µg/mL).

Take `COC(=O)[C@@H](NC(=O)c1cc(COc2ccc3sc(C)nc3c2)on1)c1ccc(O)cc1`: the MCC at 72 h in data set [2] was above 128 µM. Moreover, the 50% inhibitory concentration (IC50) came to 2.5 µM in the data set on Plasmodium falciparum, 26.4 µM with Trypanosoma cruzi, 88.9 µM in data set [3] and 4.48 µM in the data set with Leishmania donovani. The molecule further registered a minimal inhibitory concentration (MIC) in data set [1] of 15.4 µM (≈ 6.98 µg/mL).

Regarding `Cc1nc2cc(OCc3cc(C(=O)NNC(=O)c4ccncc4)no3)ccc2s1`, the MCC at 72 h in data set [2] was above 128 µM. The concentration for half-maximal inhibition (IC50) was above 5 µM in the data set on Plasmodium falciparum, above 90 µM in the data set with Trypanosoma cruzi, 38 µM in data set [3] and above 90 µM with Leishmania donovani. The same molecule registered an MIC in data set [1] of 4.4 µM (≈ 1.8 µg/mL).

`COC(=O)[C@@H](NC(=O)c1cc(COc2ccc3sc(C)nc3c2)on1)C(C)C` returned an MIC in data set [1] above 128 µM.

Consider `COC(=O)[C@@H](NC(=O)c1cc(CSc2nc3ccccc3s2)on1)c1ccccc1`, for which, in data set [2], the MCC at 72 h was above 128 µM. In addition, the IC50 was above 5 µM in the data set with Plasmodium falciparum, 16.9 µM with Trypanosoma cruzi, 88.9 µM in data set [3] and 6.03 µM with Leishmania donovani. The same molecule yielded a minimal inhibitory concentration (MIC) in data set [1] of 13 µM (≈ 5.71 µg/mL).

Molecule `O=C(Cn1ccnc1[N+](=O)[O-])NCc1ccccc1` [BENZNIDAZOLE] yielded a half-maximal inhibitory concentration (IC50) with Trypanosoma cruzi of 0.521 µM.

Turning to `NNC(=O)c1ccncc1` [ISONIAZID], in data set [2], the MCC at 72 h is above 128 µM. In data set [1], the minimal inhibitory concentration (MIC) came out at 0.5 µM (≈ 0.0686 µg/mL).

`CCCCCCCCCCCCCCCCOP(=O)([O-])OCC[N+](C)(C)C` [MILTEFOSINE] returned a half-maximal inhibitory concentration (IC50) in the data set with Leishmania donovani of 0.142 µM.

In the case of `CO[C@H]1/C=C/O[C@@]2(C)Oc3c(C)c(O)c4c(O)c(c(/C=N/N5CCN(C)CC5)c(O)c4c3C2=O)NC(=O)/C(C)=C\C=C\[C@H](C)[C@H](O)[C@@H](C)[C@@H](O)[C@@H](C)[C@H](OC(C)=O)[C@@H]1C` [RIFAMPIN], in data set [2], the MCC at 72 h amounted to 127 µM. The molecule further yielded an MIC in data set [1] of 0.1 µM (≈ 0.0823 µg/mL).
